Results from ChEMBL document CHEMBL4354800, “Amphiphilic nebramine-based hybrids Rescue legacy antibiotics from intrinsic resistance in multidrug-resistant Gram-negative bacilli” (Eur J Med Chem, 2019).

Experiments:
Type in all cases: functional
[1] = tested on: Escherichia coli; experiment: Potentiation of minocycline-induced antibacterial activity against Escherichia coli 107115 assessed as fold reduction in minocycline MIC at 4.1 uM incubated for 18 hrs by broth dilution method
Method in brief: (§1)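 Antibiotic MIC determined by CLSI broth microdilution (MHB, 5 × 10^5 CFU/mL, 18 h, 37 °C), once alone and once with a fixed concentration of the adjuvant. Potentiation is the ratio of the antibiotic MIC alone to its MIC in the presence of the adjuvant.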

[2] = tested on: Escherichia coli; experiment: Potentiation of rifampicin-induced antibacterial activity against Escherichia coli 107115 assessed as fold reduction in rifampicin MIC at 4.1 uM incubated for 18 hrs by broth dilution method; method in brief: as §1
[3] = tested on: Acinetobacter baumannii; experiment: Antimicrobial activity against multidrug-resistant Acinetobacter baumannii AB92247 incubated for 18 hrs by broth dilution method; conditions: AB92247, 18 h
Method in brief: (§2)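 Broth microdilution per CLSI: overnight cultures set to 0.5 McFarland in saline, diluted 1:50 in Mueller-Hinton broth to a final 5 × 10^5 CFU/mL, added to 2-fold serial dilutions, incubated 18 h at 37 °C; MIC is the lowest concentration without visible turbidity, confirmed at 590 nm.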

[4] = tested on: Acinetobacter baumannii; experiment: Antimicrobial activity against multidrug-resistant Acinetobacter baumannii AB110193 incubated for 18 hrs by broth dilution method; conditions: AB110193, 18 h; method in brief: as §2
[5] = tested on: Escherichia coli; experiment: Antimicrobial activity against Escherichia coli 94474 incubated for 18 hrs by broth dilution method; conditions: Escherichia coli, 94474, 18 h
Method in brief: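 CLSI broth microdilution. Overnight cultures were adjusted to 0.5 McFarland in saline, diluted 1:50 in Mueller-Hinton broth, and inoculated at a final 5 × 10^5 CFU/mL. Compounds were tested as 2-fold serial dilutions and incubated 18 h at 37 °C. MIC was the lowest concentration with no visible turbidity, confirmed by absorbance at 590 nm.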

[6] = tested on: Klebsiella pneumoniae; experiment: Potentiation of minocycline-induced antibacterial activity against Klebsiella pneumoniae 113254 assessed as fold reduction in minocycline MIC at 4.1 uM incubated for 18 hrs by broth dilution method; method in brief: as §1
[7] = tested on: Pseudomonas aeruginosa; experiment: Antimicrobial activity against XDR Pseudomonas aeruginosa isolate PA264 infected in Galleria mellonella larvae assessed as survival rate at 25 mg/kg co-administered with 25 mg/kg rifampicin at 2 hrs post-inoculation measured after 18 hrs relative to control
Method in brief: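 G. mellonella larvae were injected with ~5 CFU of P. aeruginosa PA264 (10 µL of 5 × 10^2 CFU/mL in PBS) and held 2 h at 37 °C. A single 10 µL injection followed: monotherapy or rifampicin + compound (25+25, 50+50 or 75+75 mg/kg), with PBS as control. Larvae kept at 37 °C were scored every 6 h to 24 h; dead = no response to touch. n = 30 (two runs of 15); Kaplan-Meier.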

[8] = tested on: Pseudomonas aeruginosa; experiment: Potentiation of rifampicin-induced antimicrobial activity against MDR/XDR Pseudomonas aeruginosa isolate PA260-97103 harboring GyrA Thr83Ile mutant assessed as rifampicin MIC80 incubated for 18 hrs by broth microdilution method (reference value: 16 microg/ml); conditions: isolate PA260-97103, 18 h
[9] = tested on: Pseudomonas aeruginosa; experiment: Potentiation of moxifloxacin-induced antibacterial activity against MDR/XDR Pseudomonas aeruginosa isolate 101885 harboring GyrA T83I mutant assessed as fold reduction in moxifloxacin MIC at 7.5 uM incubated for 18 hrs by broth microdilution method
Method in brief: (§3)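 CLSI broth microdilution. Overnight cultures were set to 0.5 McFarland in saline, diluted 1:50 in Mueller-Hinton broth to a final 5 × 10^5 CFU/mL, and incubated 18 h at 37 °C against 2-fold antibiotic dilutions. A fixed adjuvant level was present throughout. MIC = lowest concentration with no visible turbidity, confirmed at 590 nm. Potentiation = fold drop in antibiotic MIC versus antibiotic alone.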

[10] = tested on: Pseudomonas aeruginosa; experiment: Potentiation of ciprofloxacin-induced antibacterial activity against MDR/XDR Pseudomonas aeruginosa isolate PA259-96918 harboring GyrA T83I mutant assessed as fold reduction in ciprofloxacin MIC at 7.5 uM incubated for 18 hrs by broth microdilution method
[11] = tested on: Acinetobacter baumannii; experiment: Synergistic antibacterial activity against multidrug-resistant Acinetobacter baumannii AB031 assessed as fractional inhibitory concentration index in presence of rifampicin incubated for 18 hrs by broth dilution method
[12] = tested on: Acinetobacter baumannii; experiment: Synergistic antibacterial activity against multidrug-resistant Acinetobacter baumannii 110193 assessed as fractional inhibitory concentration index in presence of minocycline incubated for 18 hrs by broth dilution method
[13] = tested on: Pseudomonas aeruginosa; experiment: Potentiation of minocycline-induced antimicrobial activity against MDR/XDR Pseudomonas aeruginosa isolate 101885 harboring GyrA Thr83Ile mutant assessed as minocycline MIC50 incubated for 18 hrs by broth microdilution method (reference value: 16 microg/ml); conditions: isolate 101885, 18 h
[14] = tested on: Pseudomonas aeruginosa; experiment: Potentiation of rifampicin-induced antimicrobial activity against MDR/XDR Pseudomonas aeruginosa isolate PA259-96918 harboring GyrA Thr83Ile mutant assessed as rifampicin MIC50 incubated for 18 hrs by broth microdilution method (reference value: 8 microg/ml); conditions: isolate PA259-96918, 18 h
[15] = tested on: Pseudomonas aeruginosa; experiment: Potentiation of rifampicin-induced antibacterial activity against MDR/XDR Pseudomonas aeruginosa isolate PA262-101856 harboring GyrA T83I mutant assessed as fold reduction in rifampicin MIC at 7.5 uM incubated for 18 hrs by broth microdilution method; method in brief: as §3
[16] = tested on: Pseudomonas aeruginosa; experiment: Potentiation of rifampicin-induced antimicrobial activity against MDR/XDR Pseudomonas aeruginosa isolate PA264-104354 harboring GyrA Thr83Ile mutant assessed as rifampicin MIC80 incubated for 18 hrs by broth microdilution method (reference value: 16 microg/ml); conditions: isolate PA264-104354, 18 h
[17] = tested on: Acinetobacter baumannii; experiment: Potentiation of rifampicin-induced antibacterial activity against multidrug-resistant Acinetobacter baumannii AB027 assessed as fold reduction in rifampicin MIC at 7.5 uM incubated for 18 hrs by broth dilution method; method in brief: as §3
[18] = tested on: Pseudomonas aeruginosa; experiment: Potentiation of minocycline-induced antimicrobial activity against MDR/XDR Pseudomonas aeruginosa isolate PA260-97103 harboring GyrA Thr83Ile mutant assessed as minocycline MIC50 incubated for 18 hrs by broth microdilution method (reference value: 16 microg/ml); conditions: isolate PA260-97103, 18 h
[19] = tested on: Pseudomonas aeruginosa; experiment: Potentiation of ciprofloxacin-induced antibacterial activity against MDR/XDR Pseudomonas aeruginosa isolate 101885 harboring GyrA T83I mutant assessed as fold reduction in ciprofloxacin MIC at 9 uM incubated for 18 hrs by broth microdilution method
[20] = tested on: Pseudomonas aeruginosa; experiment: Potentiation of minocycline-induced antibacterial activity against MDR/XDR Pseudomonas aeruginosa isolate PA259-96918 harboring GyrA T83I mutant assessed as fold reduction in minocycline MIC at 9 uM incubated for 18 hrs by broth microdilution method
[21] = tested on: Pseudomonas aeruginosa; experiment: Potentiation of rifampicin-induced antibacterial activity against MDR/XDR Pseudomonas aeruginosa isolate PA259-96918 harboring GyrA T83I mutant assessed as fold reduction in rifampicin MIC at 9 uM incubated for 18 hrs by broth microdilution method; method in brief: as §3
[22] = tested on: Pseudomonas aeruginosa; experiment: Potentiation of ciprofloxacin-induced antibacterial activity against MDR/XDR Pseudomonas aeruginosa isolate 100036 harboring GyrA T83I mutant assessed as fold reduction in ciprofloxacin MIC at 9 uM incubated for 18 hrs by broth microdilution method

Cl.Cl.Cl.Cl.Cl.NC[C@H]1O[C@H](O[C@H]2[C@H](OCCCCCCCCCCCCN3CCN(c4cc5c(cc4F)c(=O)c(C(=O)O)cn5C4CC4)CC3)[C@@H](O)[C@H](N)C[C@@H]2N)[C@H](N)C[C@@H]1O
fold change (FC) [1]: 16
fold change (FC) [2]: >=256
MIC [3]: 128 µg/mL
MIC [4]: > 128 µg/mL
MIC [5]: > 128 µg/mL
fold change (FC) [6]: 2
survival at 25 mg/kg [7]: 33%

COc1c(N2C[C@@H]3CCCN(CCCCCCCCCCCCO[C@@H]4[C@@H](O)[C@H](N)C[C@H](N)[C@H]4O[C@H]4O[C@H](CN)[C@@H](O)C[C@H]4N)[C@@H]3C2)c(F)cc2c(=O)c(C(=O)O)cn(C3CC3)c12.Cl.Cl.Cl.Cl.Cl
MIC80 [8]: 0.13 µg/mL
fold change (FC) [9]: 4
fold change (FC) [10]: 4
fractional inhibitory concentration index (FICI) [11]: 0.04
fractional inhibitory concentration index (FICI) [12]: >1
MIC50 [13]: 0.5 µg/mL
MIC50 [14]: 0.06 µg/mL
fold change (FC) [15]: 512
MIC80 [16]: 0.13 µg/mL
fold change (FC) [17]: 32
MIC50 [18]: 0.5 µg/mL

Cl.Cl.Cl.Cl.Cl.Cl.NC[C@H]1O[C@H](O[C@H]2[C@H](OCCCCCCCCCCN3CCN(Cc4cccc5ccccc45)CC3)[C@@H](O)[C@H](N)C[C@@H]2N)[C@H](N)C[C@@H]1O
fold change (FC) [19]: 8
fold change (FC) [20]: 64
fold change (FC) [21]: >=256
fold change (FC) [22]: 8
